For one data set, the target named is Matrix protein 2 (UniProt P0DOF8). Nature of the data set: Inhibition of wild type Influenza A virus (A/chicken/Hubei/327/2004(H5N1)) M2 expressed in yeast cells after 46 to 48 hrs. The class given is cell-based. The method in brief: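 Yeast growth-restoration assay. Yeast carried the M2 coding sequence under the GAL1 promoter, grown in glucose SC medium (pH 6.5) lacking leucine, then washed and resuspended to A600 0.01 in 2% galactose SC medium. Compounds were added at graded concentrations; plates were incubated at 30 °C for 46–48 h and A600 was read. Hits were retested in triplicate for EC50.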
Sequence of Matrix protein 2 (P0DOF8 whole entry): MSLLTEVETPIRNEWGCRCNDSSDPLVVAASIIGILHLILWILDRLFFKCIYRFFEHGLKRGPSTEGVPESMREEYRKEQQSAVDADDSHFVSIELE

For the next data set, the system named is Saccharomyces cerevisiae. Briefly: Toxicity against yeast assessed as reduction in cell viability. In kind it is organism-based. The procedure, abridged: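 Control yeast strain carrying empty plasmid, induced in 2% galactose SC medium (pH 6.5) lacking leucine, with compounds at graded concentrations for 46–48 h at 30 °C. A600 was read. Toxicity value is the concentration inhibiting proliferation by 50%.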

Data set [1] in a line: Cytotoxicity against MDCK cells assessed as reduction in cell viability after 24 hrs by MTT assay. The class given is cell-based, Canis lupus familiaris. The note with it: dog. The method in brief: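 MDCK cells were seeded at 2 × 10^4 per well and treated next day with graded concentrations in DMEM for 24 h. MTT (5 mg mL−1 solution) was added for 4 h at 37 °C, cells were lysed for 3 h, and A575 was read. CC50 is the concentration inhibiting cell growth by 50% versus control cultures.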

The subject of data set [2] is Influenza A virus. Briefly: Antiviral activity against amantadine-sensitive Influenza A virus (A/chicken/Hubei/327/2004(H5N1)) infected in MDCK cells assessed as reduction in early stage viral replication by measuring viral titer at 1.7 uM measured after 12 hrs by crystal violet staining-based plaque reduction assay during time-of-addition assay. The class given is functional, organism-based.

In data set [3] the test system is Influenza A virus. Briefly: Antiviral activity against amantadine-sensitive Influenza A virus (A/chicken/Hubei/327/2004(H5N1)) infected in MDCK cells assessed as reduction in early stage viral replication by measuring viral titer at 4 uM measured after 12 hrs by crystal violet staining-based plaque reduction assay during time-of-addition assay. In kind it is functional, organism-based.

Data set [4] relates to Influenza A virus. Nature of the data set: Antiviral activity against Influenza A virus H5N1. In kind it is functional, organism-based.
In data set [5] the test system is Influenza A virus. Briefly: Antiviral activity against Influenza A virus (H1N1). The class given is functional, organism-based.
Data set [6] has as its system Influenza A virus. Briefly: Antiviral activity against amantadine-sensitive Influenza A virus (A/chicken/Hubei/327/2004(H5N1)) infected in MDCK cells assessed as reduction in early stage viral replication by measuring viral titer at 1.9 uM measured after 12 hrs by crystal violet staining-based plaque reduction assay during time-of-addition assay. The class given is functional, organism-based.

The source made the active and inactive calls. No cut-off for these calls is given here.

The results in this text go back to ChEMBL document CHEMBL4480367 (Medchemcomm, 2019).

For the molecule `O=S(=O)(NCc1cc2ccccc2s1)c1cccc(F)c1`, the EC50 entry at Matrix protein 2 was “Not Active”. In addition, the Activity with Saccharomyces cerevisiae is over 180.5 µM.
Turning to `O=[N+]([O-])c1ccc(S(=O)(=O)NCc2csc3ccccc23)cc1`, the Activity in the data set on Saccharomyces cerevisiae is over 192.3 µM. For the same molecule, the CC50 at 24 h in data set [1] is over 191 µM.
For `Cc1cc(CNS(=O)(=O)c2ccc(F)cc2)c(C)o1`, in the data set with Saccharomyces cerevisiae, the Activity was over 236.5 µM. For the same molecule, the CC50 at 24 h in data set [1] was found to be 138 µM.
For `Cc1ccc(S(=O)(=O)NCc2csc3ccccc23)cc1` the same measures were over 211.08 µM and over 210 µM.
Turning to `CC(=O)c1ccc(S(=O)(=O)NCc2csc3ccccc23)cc1`, the Activity in the data set with Saccharomyces cerevisiae is over 194 µM. Moreover, the CC50 at 24 h in data set [1] was over 193 µM.
Turning to `O=S(=O)(NCc1csc2ccccc12)c1ccc(Br)cc1`, the Activity in the data set on Saccharomyces cerevisiae was found to be 134.1 µM. For the same molecule, the CC50 at 24 h in data set [1] was found to be 87.1 µM.
Take `Cc1cc(CNS(=O)(=O)c2ccc(C#N)cc2)c(C)o1`: the Activity in the data set on Saccharomyces cerevisiae worked out at 168.8 µM. In addition, the CC50 at 24 h in data set [1] was found to be 105 µM.
Take `O=S(=O)(NCc1cc2ccccc2s1)c1ccc(F)cc1`: the EC50 entry at Matrix protein 2 was “Not Active”. Further, the Activity with Saccharomyces cerevisiae was over 208.5 µM.
In the case of `Cc1cc(CNS(=O)(=O)c2ccc(C#N)cc2)c(C)s1`, in the data set with Saccharomyces cerevisiae, the Activity was over 218.7 µM. Further, the CC50 at 24 h in data set [1] was over 218 µM.
For `O=[N+]([O-])c1ccc(S(=O)(=O)NCc2ccsc2)cc1`, in that order: over 224.6 µM and 139 µM.
As to `Cc1cc(CNS(=O)(=O)c2ccc(Br)cc2)c(C)o1`, the Activity in the data set on Saccharomyces cerevisiae was 72.6 µM. The CC50 at 24 h in data set [1] was 29.6 µM.
Consider `Cc1cc(CNS(=O)(=O)c2ccc([N+](=O)[O-])cc2)c(C)o1`, for which, in the data set on Saccharomyces cerevisiae, the Activity was over 215.9 µM. Further, the CC50 at 24 h in data set [1] is over 152 µM.
Regarding `O=S(=O)(NCc1csc2ccccc12)c1ccc(F)cc1`, the Activity with Saccharomyces cerevisiae turned out to be 133.8 µM. The CC50 at 24 h in data set [1] was 98.6 µM.
Consider `NC12CC3CC(CC(C3)C1)C2` [AMANTADINE], for which the Activity in the data set with Saccharomyces cerevisiae was over 443 µM. Moreover, the result with Influenza A virus [2] was Active. Moreover, the half-maximal cytotoxic concentration (CC50) at 24 h in data set [1] was over 100 µM.
Turning to `N#Cc1ccc(S(=O)(=O)NCc2csc3ccccc23)cc1`, the Activity in the data set on Saccharomyces cerevisiae is over 204 µM. The CC50 at 24 h in data set [1] was determined as 122 µM.
With `Cc1cc(CNS(=O)(=O)c2ccc(Cl)cc2)c(C)s1`, in the data set with Saccharomyces cerevisiae, the Activity was 114.1 µM. Also, the CC50 at 24 h in data set [1] was determined as 52.9 µM.
For the molecule `Cc1cc(CNS(=O)(=O)c2ccc(F)cc2)c(C)s1`, the EC50 result at Matrix protein 2 is “Not Active”. Besides, the Activity in the data set with Saccharomyces cerevisiae was 120.2 µM.
In the case of `NC(=O)c1nc(F)cnc1O`, the result in the data set with Influenza A virus [3] was Active.
As for `O=S(=O)(NCc1csc2ccccc12)c1ccc(C(F)(F)F)cc1`, the EC50 result at Matrix protein 2 is recorded as “Not Active”. The Activity with Saccharomyces cerevisiae is over 180.4 µM. For the same molecule, the CC50 at 24 h in data set [1] is 94.8 µM.
For the molecule `Cc1ccc(S(=O)(=O)NCc2cc3ccccc3s2)cc1`, at Matrix protein 2, the EC50 entry is listed as “Not Active”. Also, the Activity with Saccharomyces cerevisiae is over 211.08 µM. Further, in data set [1], the CC50 at 24 h is over 210 µM.
For `CCOC(=O)C1=C[C@@H](OC(CC)CC)[C@H](NC(C)=O)[C@@H](N)C1.O=P(O)(O)O` [OSELTAMIVIR PHOSPHATE], in that order: “Not Active”, over 214.5 µM and over 163 µM.
For `O=S(=O)(NCc1cc2ccccc2s1)c1ccc(C(F)(F)F)cc1` the same measures were “Not Active”, over 180.4 µM and over 180 µM.
For `Cc1cc(C(=O)NCCSCc2ccc([N+](=O)[O-])cc2)c(C)o1`, the EC50 with Influenza A virus [4] is 1.25 µM.
On to `N#Cc1ccc(S(=O)(=O)NCc2cc3ccccc3s2)cc1`, for which, at Matrix protein 2, the EC50 entry is “Not Active”. Moreover, in the data set with Saccharomyces cerevisiae, the Activity is over 204 µM.
On to `O=[N+]([O-])c1ccc(S(=O)(=O)NCc2cccs2)cc1`, for which the Activity in the data set with Saccharomyces cerevisiae is 157.5 µM. For the same molecule, the CC50 at 24 h in data set [1] came to 133 µM.
Regarding `O=S(=O)(NCc1csc2ccccc12)c1cccc(F)c1`, at Matrix protein 2, the EC50 entry is on record as “Not Active”. For the same molecule, in the data set with Saccharomyces cerevisiae, the Activity is over 208.5 µM.
With `O=S(=O)(NCc1csc2ccccc12)c1ccc(Cl)cc1`, in the data set on Saccharomyces cerevisiae, the Activity was 121.4 µM. For the same molecule, the CC50 at 24 h in data set [1] is 69.6 µM.
Turning to `CC1CC2=C(NC(=O)NC2c2ccc(O)c(Br)c2)c2ccccc21` (stereo not drawn), the EC50 in the data set on Influenza A virus [4] and in the data set on Influenza A virus [5] was 0.032 µM each time.
`Cc1cc(CNS(=O)(=O)c2ccc(Cl)cc2)c(C)o1`: the Activity in the data set on Saccharomyces cerevisiae stood at 123.43 µM. Besides, the CC50 at 24 h in data set [1] was 55.7 µM.
With `O=[N+]([O-])c1ccc(S(=O)(=O)NCc2ccoc2)cc1`, in the data set on Saccharomyces cerevisiae, the Activity was over 237.4 µM. Further, in data set [1], the cytotoxic concentration (CC50) at 24 h is over 236 µM.
On to `Cc1cc(CNS(=O)(=O)c2ccc(Br)cc2)c(C)s1`, for which the Activity in the data set with Saccharomyces cerevisiae turned out to be 133.2 µM. Moreover, the result in the data set on Influenza A virus [6] was Active. Besides, the CC50 at 24 h in data set [1] was determined as 56.4 µM.
Take `O=S(=O)(NCc1cc2ccccc2s1)c1ccc(Cl)cc1`: the EC50 entry on Matrix protein 2 is given as “Not Active”. Also, the Activity in the data set with Saccharomyces cerevisiae is over 198.3 µM.
With `Cc1cc(CNS(=O)(=O)c2ccc([N+](=O)[O-])cc2)c(C)s1`, the Activity with Saccharomyces cerevisiae was over 205.3 µM. Also, the CC50 at 24 h in data set [1] is over 204 µM.
Turning to `O=S(=O)(NCc1cc2ccccc2s1)c1ccccc1F`, on Matrix protein 2, the EC50 entry is “Not Active”. In the data set with Saccharomyces cerevisiae, the Activity was over 180.5 µM.
Take `O=[N+]([O-])c1ccc(S(=O)(=O)NCc2cc3ccccc3s2)cc1`: the concentration giving a half-maximal response (EC50) entry at Matrix protein 2 was “Not Active”. The Activity with Saccharomyces cerevisiae was over 192.3 µM. Besides, in data set [1], the CC50 at 24 h is over 191 µM.
As for `O=S(=O)(NCc1csc2ccccc12)c1ccccc1F`, the EC50 entry at Matrix protein 2 is “Not Active”. Also, the Activity in the data set on Saccharomyces cerevisiae is 59.1 µM.
Take `O=S(=O)(NCc1cc2ccccc2s1)c1ccc(Br)cc1`: the EC50 result at Matrix protein 2 was “Not Active”. For the same molecule, the Activity in the data set with Saccharomyces cerevisiae was over 176.2 µM. For the same molecule, the CC50 at 24 h in data set [1] was over 174 µM.
For `O=[N+]([O-])c1ccc(S(=O)(=O)NCc2ccc(Cl)s2)cc1`, in that order: “Not Active”, over 201.3 µM and 128 µM.
